# Assay results taken from ChEMBL document CHEMBL4038284, “Synthesis of novel quinoline-based 4,5-dihydro-1H-pyrazoles as potential anticancer, antifungal, antibacterial and antiprotozoal agents” (Eur J Med Chem, 2017).
# What was measured:
# Candida albicans [1] = test: Growth inhibition of Candida albicans ATCC 10231 at 62.5 ug/ml incubated for 48 hrs under dark condition by broth microdilution method relative to control; format: functional; conditions: ATCC 10231, 48 h, read-out: GI
# Method in brief: (§1)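 CLSI M27-A3 broth microdilution in RPMI-1640, DMSO ≤1%. Inoculum 1-5 × 10^3 CFU/mL. Incubated 48 h at 30 °C, dark. % inhibition = 100 − (OD405 test − sterility control)/(OD405 growth control − sterility control), with growth and sterility control wells. Triplicate.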
# Staphylococcus aureus [2] = test: Antibacterial activity against vancomycin-intermediate Staphylococcus aureus after 24 hrs by resazurin dye based microdilution assay; format: functional
# Method in brief: (§2)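 MIC taken as the lowest concentration giving visible inhibition and/or by resazurin (1 mg/mL). Gentamicin was the control. Run in duplicate, repeated at least three times.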
# Cryptococcus neoformans [3] = test: Growth inhibition of Cryptococcus neoformans ATCC 32264 at 3.4 ug/ml incubated for 48 hrs under dark condition by broth microdilution method relative to control; format: functional; conditions: ATCC 32264, 48 h, read-out: GI
# Staphylococcus aureus [4] = test: Antibacterial activity against methicillin-sensitive Staphylococcus aureus ATCC 25923 after 24 hrs by resazurin dye based microdilution assay; format: functional; conditions: ATCC 25923, 24 h; method in brief: as §2
# Cryptococcus neoformans [5] = test: Growth inhibition of Cryptococcus neoformans ATCC 32264 at 62.5 ug/ml incubated for 48 hrs under dark condition by broth microdilution method relative to control; format: functional; conditions: ATCC 32264, 48 h, read-out: GI; method in brief: as §1
# Cryptococcus neoformans [6] = test: Growth inhibition of Cryptococcus neoformans ATCC 32264 at 15.62 ug/ml incubated for 48 hrs under dark condition by broth microdilution method relative to control; format: functional; conditions: ATCC 32264, 48 h, read-out: GI; method in brief: as §1
# Cryptococcus neoformans [7] = test: Growth inhibition of Cryptococcus neoformans ATCC 32264 at 125 ug/ml incubated for 48 hrs under dark condition by broth microdilution method relative to control; format: functional; conditions: ATCC 32264, 48 h, read-out: GI; method in brief: as §1
# Pseudomonas aeruginosa = test: Antibacterial activity against Pseudomonas aeruginosa ATCC 27853 after 24 hrs by resazurin dye based microdilution assay; format: functional; conditions: ATCC 27853, 24 h; method in brief: as §2
# Cryptococcus neoformans [8] = test: Growth inhibition of Cryptococcus neoformans ATCC 32264 at 7.8 ug/ml incubated for 48 hrs under dark condition by broth microdilution method relative to control; format: functional; conditions: ATCC 32264, 48 h, read-out: GI; method in brief: as §1
# Neisseria gonorrhoeae = test: Antibacterial activity against beta lactamase positive Neisseria gonorrhoeae ATCC 31426 by oxidase test; format: functional
# Method in brief: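 Agar dilution MIC on GC agar with 1% isovitalex containing increasing compound concentrations. Plates inoculated with about 1×10^4 CFU (5 µL). MIC is the lowest concentration that inhibited growth, with growth confirmed by oxidase test. Run in duplicate, repeated at least three times.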
# Leishmania panamensis = test: Antileshmanial activity against EpiR/GFP fused Leishmania panamensis MHOM/CO/87/UA140 intracellular amastigotes infected in human […] cells after 72 hrs by flow cytometric method; format: functional, cell-based; conditions: MHOM/CO/87/UA140, 72 h
# Method in brief: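 PMA-treated U-937 cells (3 × 10^5 cells/mL) infected with stationary-phase GFP L. panamensis promastigotes (15:1), 3 h at 34 °C, then washed. After 24 h, compounds added at 50, 12.5, 3.125 and 0.78 µg/mL for 72 h at 37 °C. EC50 by Probit; triplicate, two experiments.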
# Candida albicans [9] = test: Growth inhibition of Candida albicans ATCC 10231 at 7.8 ug/ml incubated for 48 hrs under dark condition by broth microdilution method relative to control; format: functional; conditions: ATCC 10231, 48 h, read-out: GI; method in brief: as §1
# Cryptococcus neoformans [10] = test: Growth inhibition of Cryptococcus neoformans ATCC 32264 at 31.25 ug/ml incubated for 48 hrs under dark condition by broth microdilution method relative to control; format: functional; conditions: ATCC 32264, 48 h, read-out: GI; method in brief: as §1
# Candida albicans [11] = test: Growth inhibition of Candida albicans ATCC 10231 at 250 ug/ml incubated for 48 hrs under dark condition by broth microdilution method relative to control; format: functional; conditions: ATCC 10231, 48 h, read-out: GI; method in brief: as §1
# Candida albicans [12] = test: Growth inhibition of Candida albicans ATCC 10231 at 15.62 ug/ml incubated for 48 hrs under dark condition by broth microdilution method relative to control; format: functional; conditions: ATCC 10231, 48 h, read-out: GI; method in brief: as §1
# Escherichia coli = test: Antibacterial activity against Escherichia coli ATCC 25922 after 24 hrs by resazurin dye based microdilution assay; format: functional; conditions: ATCC 25922, 24 h; method in brief: as §2
# U-937 = test: Cytotoxicity against human U937 cells after 72 hrs by MTT assay; format: cell-based; conditions: u-937, 72 h
# Method in brief: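 Exponentially growing U-937 at 1 × 10^5 cells/mL in RPMI-1640 with 10% FBS were exposed to 200, 50, 12.5 and 3.125 µg/mL for 72 h at 37 °C, 5% CO2. MTT for 3 h, stopped with isopropanol/SDS, formazan read at 570 nm, blank-corrected. LC50 by Probit from % viability against untreated cells. Triplicate, at least two independent experiments.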
# Staphylococcus aureus [13] = test: Antibacterial activity against methicillin-resistant Staphylococcus aureus ATCC 43300 after 24 hrs by resazurin dye based microdilution assay; format: functional; conditions: ATCC 43300, 24 h
# Method in brief: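 Broth microdilution in Mueller Hinton broth, inoculum 5 × 10^5 – 8 × 10^5. Compound stocks diluted in MHB with 5% DMSO and 0.1% Tween 80. Incubation 24 h at 35-37 °C. MIC is the lowest concentration with visible growth inhibition and/or by resazurin (1 mg/mL) read-out. Gentamicin as control. Run in duplicate, replicated at least three times.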
# Plasmodium falciparum = test: Antiplasmodial activity against chloroquine-sensitive Plasmodium falciparum 3D7 assessed as reduction in parasitic LDH activity after 48 hrs by Malstat reagent based […] method; format: functional; conditions: 3D7, 48 h
# Method in brief: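 Unsynchronized P. falciparum 3D7 at 0.5% parasitemia and 1% hematocrit in RPMI with 3% Albumax II. Exposed to 100, 25, 6.25 and 1.56 µg/mL for 48 h at 37 °C under 90% N2/5% CO2/5% O2. After three freeze-thaw cycles, LDH measured with Malstat and NBT/PES, 1 h in the dark, read at 650 nm. IC50 by Probit; triplicate, ≥2 experiments.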
# Klebsiella pneumoniae [14] = test: Antibacterial activity against ESBL positive Klebsiella pneumoniae ATCC 700603 after 24 hrs by resazurin dye based microdilution assay; format: functional; conditions: Klebsiella pneumoniae, 700603, 24 h; method in brief: as §2
# Candida albicans [15] = test: Growth inhibition of Candida albicans ATCC 10231 at 125 ug/ml incubated for 48 hrs under dark condition by broth microdilution method relative to control; format: functional; conditions: ATCC 10231, 48 h, read-out: GI; method in brief: as §1
# Candida albicans [16] = test: Growth inhibition of Candida albicans ATCC 10231 at 31.25 ug/ml incubated for 48 hrs under dark condition by broth microdilution method relative to control; format: functional; conditions: ATCC 10231, 48 h, read-out: GI; method in brief: as §1
# Candida albicans [17] = test: Growth inhibition of Candida albicans ATCC 10231 at 3.4 ug/ml incubated for 48 hrs under dark condition by broth microdilution method relative to control; format: functional; conditions: ATCC 10231, 48 h, read-out: GI
# Cryptococcus neoformans [18] = test: Growth inhibition of Cryptococcus neoformans ATCC 32264 at 250 ug/ml incubated for 48 hrs under dark condition by broth microdilution method relative to control; format: functional; conditions: ATCC 32264, 48 h, read-out: GI; method in brief: as §1
# Klebsiella pneumoniae [19] = test: Antibacterial activity against carbapenemase positive Klebsiella pneumoniae BAA 1705 after 24 hrs by resazurin dye based microdilution assay; format: functional; conditions: BAA 1705, 24 h; method in brief: as §2
# Candida albicans [20] = test: Antifungal activity against Candida albicans ATCC 10231 incubated for 48 hrs under dark condition by broth microdilution method; format: functional; conditions: ATCC 10231, 48 h
# Method in brief: (§3)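 CLSI M27-A3 broth microdilution in RPMI-1640, DMSO ≤1%, compounds at 250-0.98 µg/mL final. Inoculum 1-5 × 10^3 CFU/mL. Incubated 48 h at 30 °C in a moist dark chamber, read at OD405. MIC80 and MIC50 taken from % inhibition dose-response curves (mean ± SEM, triplicate). Amphotericin B was the positive control.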
# Cryptococcus neoformans [21] = test: Antifungal activity against Cryptococcus neoformans ATCC 32264 incubated for 48 hrs under dark condition by broth microdilution method; format: functional; conditions: ATCC 32264, 48 h; method in brief: as §3
# Trypanosoma cruzi = test: Antitrypanosomal activity against Trypanosoma cruzi Tulahuen intracellular amastigote harboring LacZ infected in human U937 cells after 72 hrs by CPRG/Nonidet reagent based spectrophotometric method; format: functional, cell-based; conditions: U-937, 72 h
# Method in brief: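 U-937 cells at 2.5 × 10^5 cells/mL in RPMI-1640 with 10% serum and 0.1 µg/mL PMA were infected with β-galactosidase-transfected Tulahuen epimastigotes at 5 parasites per cell. Infected cells were exposed to 50, 12.5, 3.125 and 0.78 µg/mL for 72 h. CPRG (100 uM) and 0.1% Nonidet P-40 were added for 3 h, read at 570 nm. EC50 by Probit. Triplicate, at least two experiments; benznidazole as reference.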
compound,measurement,setting,value
Clc1cc(Cl)cc(N2N=C(c3ccc(Br)cc3)CC2c2cccc(Nc3ccnc4cc(Cl)ccc34)c2)c1 (stereo not given),inhibition of growth at 62.5 µg/mL,Candida albicans [1],4.45%
same,MIC,Staphylococcus aureus [2],> 1000 µg/mL
same,inhibition of growth at 3.4 µg/mL,Cryptococcus neoformans [3],0%
same,MIC,Staphylococcus aureus [4],> 1000 µg/mL
same,inhibition of growth at 62.5 µg/mL,Cryptococcus neoformans [5],0%
same,inhibition of growth at 15.62 µg/mL,Cryptococcus neoformans [6],0%
same,inhibition of growth at 125 µg/mL,Cryptococcus neoformans [7],0%
same,MIC,Pseudomonas aeruginosa,> 1000 µg/mL
same,inhibition of growth at 7.8 µg/mL,Cryptococcus neoformans [8],0%
same,MIC,Neisseria gonorrhoeae,> 1000 µg/mL
same,EC50,Leishmania panamensis,2.77 µg/mL
same,inhibition of growth at 7.8 µg/mL,Candida albicans [9],1.43%
same,inhibition of growth at 31.25 µg/mL,Cryptococcus neoformans [10],0%
same,inhibition of growth at 250 µg/mL,Candida albicans [11],13.7%
same,inhibition of growth at 15.62 µg/mL,Candida albicans [12],1.92%
same,MIC,Escherichia coli,> 1000 µg/mL
same,LC50,U-937,> 200 µg/mL
same,MIC,Staphylococcus aureus [13],> 1000 µg/mL
same,EC50,Plasmodium falciparum,14.4 µg/mL
same,MIC,Klebsiella pneumoniae [14],> 1000 µg/mL
same,inhibition of growth at 125 µg/mL,Candida albicans [15],7.23%
same,inhibition of growth at 31.25 µg/mL,Candida albicans [16],2.07%
same,inhibition of growth at 3.4 µg/mL,Candida albicans [17],0%
same,inhibition of growth at 250 µg/mL,Cryptococcus neoformans [18],13.3%
same,MIC,Klebsiella pneumoniae [19],> 1000 µg/mL
same,MIC50,Candida albicans [20],≥ 250 µg/mL
same,MIC80,Candida albicans [20],≥ 250 µg/mL
same,MIC50,Cryptococcus neoformans [21],≥ 250 µg/mL
same,MIC80,Cryptococcus neoformans [21],≥ 250 µg/mL
same,EC50,Trypanosoma cruzi,28.3 µg/mL
O=C(/C=C/c1cccc(Nc2ccnc3cc(Cl)ccc23)c1)c1ccccc1,inhibition of growth at 62.5 µg/mL,Candida albicans [1],36.2%
same,MIC,Staphylococcus aureus [2],> 1000 µg/mL
same,inhibition of growth at 3.4 µg/mL,Cryptococcus neoformans [3],17.9%
same,MIC,Staphylococcus aureus [4],> 1000 µg/mL
same,inhibition of growth at 62.5 µg/mL,Cryptococcus neoformans [5],80.8%
same,inhibition of growth at 15.62 µg/mL,Cryptococcus neoformans [6],32.3%
same,inhibition of growth at 125 µg/mL,Cryptococcus neoformans [7],89.5%
same,MIC,Pseudomonas aeruginosa,> 1000 µg/mL
same,inhibition of growth at 7.8 µg/mL,Cryptococcus neoformans [8],25.6%
same,MIC,Neisseria gonorrhoeae,> 1000 µg/mL
same,EC50,Leishmania panamensis,2.54 µg/mL
same,inhibition of growth at 7.8 µg/mL,Candida albicans [9],25.2%
same,inhibition of growth at 31.25 µg/mL,Cryptococcus neoformans [10],52.5%
same,inhibition of growth at 250 µg/mL,Candida albicans [11],43.5%
same,inhibition of growth at 15.62 µg/mL,Candida albicans [12],27.7%
same,MIC,Escherichia coli,> 1000 µg/mL
same,LC50,U-937,1.5 µg/mL
same,MIC,Staphylococcus aureus [13],> 1000 µg/mL
same,EC50,Plasmodium falciparum,10.3 µg/mL
same,MIC,Klebsiella pneumoniae [14],> 1000 µg/mL
same,inhibition of growth at 125 µg/mL,Candida albicans [15],36.7%
same,inhibition of growth at 31.25 µg/mL,Candida albicans [16],31.7%
same,inhibition of growth at 3.4 µg/mL,Candida albicans [17],21.5%
same,inhibition of growth at 250 µg/mL,Cryptococcus neoformans [18],100%
same,MIC,Klebsiella pneumoniae [19],> 1000 µg/mL
same,MIC50,Candida albicans [20],≥ 250 µg/mL
same,MIC80,Candida albicans [20],≥ 250 µg/mL
same,MIC50,Cryptococcus neoformans [21],31.2 µg/mL
same,MIC80,Cryptococcus neoformans [21],62.5 µg/mL
same,EC50,Trypanosoma cruzi,> 0.8 µg/mL
